# ChEMBL document CHEMBL4002602, “Design, Synthesis of Novel, Potent, Selective, Orally Bioavailable Adenosine A2A Receptor Antagonists and Their Biological Evaluation” (J Med Chem, 2017)
# The source made the active and inactive calls. The calls are words filed in the database; no cut-off is given here.
# Key:
# [1] = Metabolic stability in rat hepatocytes at 1 uM after 3 to 30 mins by LC-MS/MS analysis; format: ADME, cell-based, Hepatocyte
# [2] = biological target: T1, Adenosine receptor A1 (Homo sapiens) (UniProt P30542); test: Antagonist activity at human adenosine A1 receptor expressed in HEK293 cell membranes assessed as decrease in CPA/forskolin-induced cAMP level at 10 uM pretreated for 15 mins followed by agonist addition for 15 mins and subsequent forskolin stimulation measured after 30 mins; format: functional, cell-based
# T1 sequence (whole entry): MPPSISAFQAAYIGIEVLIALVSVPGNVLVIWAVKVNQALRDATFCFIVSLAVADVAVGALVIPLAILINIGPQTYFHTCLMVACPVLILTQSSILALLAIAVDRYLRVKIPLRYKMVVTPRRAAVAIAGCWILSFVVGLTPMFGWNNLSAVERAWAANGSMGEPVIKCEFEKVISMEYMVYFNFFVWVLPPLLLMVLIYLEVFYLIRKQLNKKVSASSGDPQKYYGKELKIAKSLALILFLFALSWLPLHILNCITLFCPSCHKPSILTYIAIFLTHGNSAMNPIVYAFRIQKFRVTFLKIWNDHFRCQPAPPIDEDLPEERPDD
# In short: (§1)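 Whole HEK-A1 cells were seeded overnight and then pretreated with 1 U/ml ADA for 90 min at 37 °C and 5% CO2. Compound was added for 15 min, then 1 nM CPA for 15 min, then forskolin for 30 min, at room temperature in incomplete DMEM with ADA and 20 μM rolipram. cAMP was read by HTRF (620/665 nm). Compounds ran at 12 concentrations in triplicate, with 10 or 30 μM as the top concentration.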
# [3] = biological target: T1, Adenosine receptor A1 (Homo sapiens); test: Antagonist activity at human adenosine A1 receptor expressed in HEK293 cell membranes assessed as decrease in CPA/forskolin-induced cAMP level at 30 uM pretreated for 15 mins followed by agonist addition for 15 mins and subsequent forskolin stimulation measured after 30 mins; format: functional, cell-based; in short: as §1
# [4] = biological target: CYP1A2 (Homo sapiens, UniProt P05177); test: Inhibition of CYP1A2 in human liver microsomes at 5 to 25 uM using phenacetin as substrate preincubated for 5 mins with substrate followed by NADPH addition measured after 10 mins by LC-MS/MS analysis; format: ADME; details: human liver microsomes, probe phenacetin
# Sequence of CYP1A2 (P05177 whole entry): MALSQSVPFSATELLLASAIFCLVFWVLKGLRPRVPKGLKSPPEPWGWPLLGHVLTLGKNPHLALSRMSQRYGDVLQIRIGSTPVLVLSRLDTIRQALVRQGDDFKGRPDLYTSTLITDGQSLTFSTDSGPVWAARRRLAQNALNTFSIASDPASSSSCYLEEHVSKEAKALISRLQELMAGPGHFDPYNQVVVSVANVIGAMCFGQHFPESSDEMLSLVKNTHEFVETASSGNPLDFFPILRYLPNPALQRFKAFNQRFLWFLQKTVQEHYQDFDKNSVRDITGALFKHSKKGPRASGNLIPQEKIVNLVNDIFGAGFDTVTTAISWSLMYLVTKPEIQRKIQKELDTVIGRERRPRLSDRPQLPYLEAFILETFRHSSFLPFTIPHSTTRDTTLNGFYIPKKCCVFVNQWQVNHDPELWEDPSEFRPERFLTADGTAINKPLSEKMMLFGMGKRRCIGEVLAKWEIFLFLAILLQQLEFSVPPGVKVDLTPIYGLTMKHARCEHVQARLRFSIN
# [5] = biological target: CYP2C19 (Homo sapiens, UniProt P33261); test: Inhibition of CYP2C19 in human liver microsomes at 5 to 25 uM using (S)mephenytoin as substrate preincubated for 5 mins with substrate followed by NADPH addition measured after 40 mins by LC-MS/MS analysis; format: ADME; details: human liver microsomes, probe (S)-mephenytoin
# Sequence of CYP2C19 (P33261 whole entry): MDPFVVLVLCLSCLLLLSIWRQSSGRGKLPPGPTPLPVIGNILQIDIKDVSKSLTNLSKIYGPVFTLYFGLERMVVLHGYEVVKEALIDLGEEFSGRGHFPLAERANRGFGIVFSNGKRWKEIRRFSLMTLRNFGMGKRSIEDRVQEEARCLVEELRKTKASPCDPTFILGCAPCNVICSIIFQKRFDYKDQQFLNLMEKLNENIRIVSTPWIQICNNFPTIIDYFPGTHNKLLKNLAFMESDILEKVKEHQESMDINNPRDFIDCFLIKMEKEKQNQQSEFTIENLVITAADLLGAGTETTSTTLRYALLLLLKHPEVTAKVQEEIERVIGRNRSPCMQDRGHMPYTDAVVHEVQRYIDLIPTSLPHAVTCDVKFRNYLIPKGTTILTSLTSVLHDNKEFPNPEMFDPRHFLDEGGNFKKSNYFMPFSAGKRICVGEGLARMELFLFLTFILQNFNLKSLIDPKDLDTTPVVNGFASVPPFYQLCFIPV
# [6] = system: Rattus norvegicus; test: Clearance in Wistar rat at 3 mg/kg, iv by LC/MS/MS analysis relative to hepatic blood flow; format: ADME, organism-based; details: in vivo
# [7] = Protein binding in rat serum at 1 uM after 6 hrs by HT dialysis method; format: ADME, cell-free; details: read-out: PB (converted)
# [8] = Half-life in rat hepatocytes at 1 uM by LC-MS/MS analysis; format: ADME, cell-based, Hepatocyte
# [9] = AUC (0 to t) in Wistar rat brain at 10 mg/kg administered through oral gavage by LC/MS/MS analysis; format: ADME, organism-based
# In short: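 Male Wistar rats (230 ± 15 g), fasted overnight, given an oral suspension (1% Tween 80, 0.5% NaCMC; 1 mg/mL, 10 mL/kg). Blood and brain were collected discretely at 0.5, 2, 4 and 8 h. Brain was washed in PBS pH 7.4, weighed and homogenized, then acetonitrile-precipitated with internal standard. LC/MS/MS against standards in blank brain homogenate; n=4.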
# [10] = biological target: T2, Adenosine receptor A3 (Homo sapiens) (UniProt P0DMS8); test: Displacement of [3H]-HEMADO from human adenosine A3 receptor expressed in HEK293 cell membranes at 30 uM measured after 90 mins
# T2 sequence (whole entry): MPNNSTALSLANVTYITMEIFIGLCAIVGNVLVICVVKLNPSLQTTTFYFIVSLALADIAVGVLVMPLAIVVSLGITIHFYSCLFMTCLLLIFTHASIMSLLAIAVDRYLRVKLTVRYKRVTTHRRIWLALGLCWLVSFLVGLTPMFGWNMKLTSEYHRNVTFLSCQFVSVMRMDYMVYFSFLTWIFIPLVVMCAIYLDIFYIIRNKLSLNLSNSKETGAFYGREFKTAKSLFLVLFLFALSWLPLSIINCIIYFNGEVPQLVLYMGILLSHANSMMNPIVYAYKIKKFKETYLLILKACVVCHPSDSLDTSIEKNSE
# [11] = biological target: CYP3A (Homo sapiens, UniProt P08684+P20815+P24462+Q9HB55); test: Inhibition of CYP3A in human liver microsomes at 5 to 25 uM using testosterone as substrate preincubated for 5 mins with substrate followed by NADPH addition measured after 10 mins by LC-MS/MS analysis; format: ADME; details: human liver microsomes, probe testosterone
# [12] = biological target: CYP2D6 (Homo sapiens, UniProt P10635); test: Inhibition of CYP2D6 in human liver microsomes at 5 to 25 uM using dextromethorphan as substrate preincubated for 5 mins with substrate followed by NADPH addition measured after 10 mins by LC-MS/MS analysis; format: ADME; details: human liver microsomes, probe dextromethorphan
# Sequence of CYP2D6 (P10635 whole entry): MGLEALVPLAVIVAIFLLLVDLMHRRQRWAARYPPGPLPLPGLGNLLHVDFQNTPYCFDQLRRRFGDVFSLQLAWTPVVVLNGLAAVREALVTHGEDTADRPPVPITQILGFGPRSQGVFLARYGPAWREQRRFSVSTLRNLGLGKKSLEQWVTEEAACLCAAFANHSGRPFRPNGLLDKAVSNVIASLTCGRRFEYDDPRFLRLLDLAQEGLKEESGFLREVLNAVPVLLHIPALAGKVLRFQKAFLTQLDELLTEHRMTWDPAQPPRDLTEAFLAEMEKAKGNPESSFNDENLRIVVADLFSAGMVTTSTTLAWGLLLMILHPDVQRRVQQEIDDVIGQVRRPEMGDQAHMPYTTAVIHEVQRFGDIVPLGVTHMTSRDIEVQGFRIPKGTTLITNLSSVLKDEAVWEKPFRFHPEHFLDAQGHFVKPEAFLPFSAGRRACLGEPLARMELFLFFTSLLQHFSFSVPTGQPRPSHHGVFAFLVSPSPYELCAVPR
# [13] = Apparent permeability across apical to basolateral side in human Caco2 cells at 5 uM after 90 mins; format: ADME, cell-based; details: Caco-2
# [14] = Metabolic stability in rat hepatocytes assessed as parent compound remaining at 1 uM measured at 60 mins post dose by LC-MS/MS analysis; format: ADME, cell-based, Hepatocyte; details: read-out: Stability
# [15] = AUC (0 to t) in Wistar rat plasma at 10 mg/kg administered through oral gavage by LC/MS/MS analysis; format: ADME, organism-based
# [16] = system: HepG2; test: Cytotoxicity against human HepG2 cells; format: cell-based
# [17] = biological target: T3, Adenosine receptor A2b (Homo sapiens) (UniProt P29275); test: Antagonist activity at human adenosine A2B receptor expressed in HEK293 cell membranes assessed as decrease in NECA/forskolin-induced cAMP level at 10 uM pretreated for 15 mins followed by agonist addition for 15 mins and subsequent forskolin stimulation measured after 30 mins; format: functional, cell-based
# T3 sequence (whole entry): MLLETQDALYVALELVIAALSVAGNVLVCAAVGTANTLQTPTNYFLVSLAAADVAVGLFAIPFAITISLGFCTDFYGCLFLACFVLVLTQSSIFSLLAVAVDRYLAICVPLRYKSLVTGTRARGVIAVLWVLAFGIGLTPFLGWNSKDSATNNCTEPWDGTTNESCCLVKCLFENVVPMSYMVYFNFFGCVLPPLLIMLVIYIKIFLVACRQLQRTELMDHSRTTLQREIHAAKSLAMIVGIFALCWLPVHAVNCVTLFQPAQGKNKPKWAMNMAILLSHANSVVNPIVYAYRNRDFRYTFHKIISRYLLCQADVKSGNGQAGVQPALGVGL
# In short: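 Whole HEK-A2B cells were seeded overnight and then pretreated with 1 U/ml ADA for 90 min at 37 °C and 5% CO2. Compound was added for 15 min, then 70 nM NECA for 15 min, at room temperature with mixing in incomplete DMEM with ADA. cAMP was read by HTRF (620/665 nm). Compounds ran at 12 concentrations in triplicate, with 10 μM as the highest tested concentration.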
SMILES,Stability [1],Activity [2],Activity [3],IC50 at 10 min [4] [µM],IC50 at 40 min [5] [µM],clearance [6] [%],"fraction unbound at 6 h, 1 µM [7]",half-life at 1 µM [8] [h],AUC(0-t) [9] [µM·h],Activity [10],IC50 at 10 min [11] [µM],IC50 at 10 min [12] [µM],"Papp A→B at 1.5 h, 5 µM [13] [×10⁻⁶ cm/s]","remaining at 1 h, 1 µM [14] [%]",AUC(0-t) [15] [µM·h],Activity [17],IC50 [16] [µM]
COc1cnc(N2CCOCC2)c2sc(NC(=O)C(C)(C)Oc3ccc(F)cc3)nc12,Stable,inactive,,,,,,,,,,,,,,,
COc1ccc(N2CCOCC2)c2sc(NC(=O)C(C)(C)Oc3ccc(F)c(F)c3)nc12,,inactive,,,,,,,,,,,,,,inactive,

# More lines, main results first:
Stability [1],Activity [2],Activity [3],IC50 at 10 min [4] [µM],IC50 at 40 min [5] [µM],clearance [6] [%],"fraction unbound at 6 h, 1 µM [7]",half-life at 1 µM [8] [h],AUC(0-t) [9] [µM·h],Activity [10],IC50 at 10 min [11] [µM],IC50 at 10 min [12] [µM],"Papp A→B at 1.5 h, 5 µM [13] [×10⁻⁶ cm/s]","remaining at 1 h, 1 µM [14] [%]",AUC(0-t) [15] [µM·h],Activity [17],SMILES,IC50 [16] [µM]
,,inactive,> 50,> 50,60 to 65,0.24,> 1,1.1,inactive,> 50,> 50,3.7,89,4.7,,CCN(CC)C1CCC(C)(C(=O)Nc2nc3c(OC)ccc(N4CCOCC4)c3s2)CC1 (stereo unspecified),> 100
,,inactive,> 25,> 25,60 to 65,0.13,> 1,,inactive,> 25,> 25,12.2,88,,,COc1ccc(N2CCOCC2)c2sc(NC(=O)C3(C)CCC(C)(O)CC3)nc12 (stereo unspecified),> 100
,,,,,,,,,,,,,,,inactive,COc1ccc(N2CCOCC2)c2sc(NC(=O)C(C)(C)Oc3ccc(F)cc3)nc12,
